# Source: ChEMBL document CHEMBL5108089, “Structure-based discovery of potent inhibitors of Axl: design, synthesis, and biological evaluation” (RSC Med Chem, 2022)
# The source made the active and inactive calls. No cut-off for these calls is given here.
# Columns and labels:
# A549 = experiment: Antiproliferative activity against human A549 cells assessed as inhibition of cell growth incubated for 72 hrs by CCK-8 assay; format: functional
# [1] = Metabolic stability in rat liver microsomes assessed as half-life preincubated for 10 mins followed by NADPH addition and measured upto 60 mins by LC-MS/MS analysis; format: ADME, Microsome; settings: time < 70 min
# MV4-11 = experiment: Antiproliferative activity against human MV4-11 cells assessed as inhibition of cell growth incubated for 72 hrs by CCK-8 assay; format: functional
# Procedure, shortened: (§1)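 8000 cells/well. Test compound was serially diluted from a 10 uM top concentration and staurosporine from 1 uM. CC50 and maximum % inhibition are reported.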
# ASPC1 = experiment: Antiproliferative activity against human ASPC1 cells assessed as inhibition of cell growth incubated for 72 hrs by CCK-8 assay; format: functional
# Procedure, shortened: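 5000 cells/well. Test compound was titrated from 10 uM and staurosporine control from 1 uM. Values are CC50 and maximum % inhibition.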
# [2] = AUC (0 to last) in Sprague-Dawley rat at 1 mg/kg, iv measured upto 24 hrs by LC-MS/MS analysis; format: ADME, organism-based; parameters: dose 1 mg/kg, time < 24 hrs, route iv; settings: in vivo
# NCI-H226 = experiment: Antiproliferative activity against human NCI-H226 cells assessed as inhibition of cell growth incubated for 72 hrs by CCK-8 assay; format: functional
# [3] = Metabolic stability in human liver microsomes assessed as intrinsic clearance preincubated for 10 mins followed by NADPH addition and measured upto 60 mins by LC-MS/MS analysis; format: ADME, Microsome; settings: time < 70 min, read-out: CLH
# CAKI-1 = experiment: Antiproliferative activity against human CAKI-1 cells assessed as inhibition of cell growth incubated for 72 hrs by CCK-8 assay; format: functional
# U-87 MG = experiment: Antiproliferative activity against human U87 cells assessed as inhibition of cell growth incubated for 72 hrs by CCK-8 assay; format: functional, U-87MG ATCC
# [4] = target: Receptor-type tyrosine-protein kinase FLT3 (Homo sapiens) (UniProt P36888); experiment: Inhibition of Flt3 (unknown origin) at 1 uM
# [5] = Antiproliferative activity against human T.Tn cells assessed as inhibition of cell growth incubated for 72 hrs by CCK-8 assay; format: functional
# [6] = target: Proto-oncogene tyrosine-protein kinase receptor Ret (Homo sapiens) (UniProt P07949); experiment: Inhibition of Ret (unknown origin) at 1 uM relative to control
# CAL-27 = experiment: Antiproliferative activity against human CAL-27 cells assessed as inhibition of cell growth incubated for 72 hrs by CCK-8 assay; format: functional
# MSTO-211H = experiment: Antiproliferative activity against human MSTO-211H cells assessed as inhibition of cell growth incubated for 72 hrs by CCK-8 assay; format: functional
# NCI-H2052 = experiment: Antiproliferative activity against human NCI-H2052 cells assessed as inhibition of cell growth incubated for 72 hrs by CCK-8 assay; format: functional
# KYSE-510 = experiment: Antiproliferative activity against human KYSE-510 cells assessed as inhibition of cell growth incubated for 72 hrs by CCK-8 assay; format: functional
# RS4-11 = experiment: Antiproliferative activity against human RS4-11 cells assessed as inhibition of cell growth incubated for 72 hrs by CCK-8 assay; format: functional; procedure, shortened: as §1
# OVCAR-3 = experiment: Antiproliferative activity against human OVCAR-3 cells assessed as inhibition of cell growth incubated for 72 hrs by CCK-8 assay; format: functional
# HeLa = experiment: Antiproliferative activity against human HeLa cells assessed as inhibition of cell growth incubated for 72 hrs by CCK-8 assay; format: functional
# SUD4 = experiment: Antiproliferative activity against human SU-DHL-4 cells assessed as inhibition of cell growth incubated for 72 hrs by CCK-8 assay; format: functional; procedure, shortened: as §1
# [7] = Metabolic stability in human liver microsomes assessed as half-life preincubated for 10 mins followed by NADPH addition and measured upto 60 mins by LC-MS/MS analysis; format: ADME, Microsome; settings: time < 70 min
# [8] = target: Vascular endothelial growth factor receptor 2 (Homo sapiens) (UniProt P35968); experiment: Inhibition of KDR (unknown origin) at 1 uM relative to control
# HepG2 = experiment: Antiproliferative activity against human HepG2 cells assessed as inhibition of cell growth incubated for 72 hrs by CCK-8 assay; format: functional
# COLO 205 = experiment: Antiproliferative activity against human COLO 205 cells assessed as inhibition of cell growth incubated for 72 hrs by CCK-8 assay; format: functional
# [9] = target: Tyrosine-protein kinase TXK (Homo sapiens) (UniProt P42681); experiment: Inhibition of Txk (unknown origin) at 1 uM relative to control
# SNU-5 = experiment: Antiproliferative activity against human SNU-5 cells assessed as inhibition of cell growth incubated for 72 hrs by CCK-8 assay; format: functional
# Procedure, shortened: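 Plated at 10000 cells/well. Dose series topped at 10 uM for test compound and at 1 uM for the staurosporine reference. Read-outs were CC50 and maximum % inhibition.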
# BXPC-3 = experiment: Antiproliferative activity against human BXPC-3 cells assessed as inhibition of cell growth incubated for 72 hrs by CCK-8 assay; format: functional
# [10] = Cmax in Sprague-Dawley rat at 1 mg/kg, iv measured upto 24 hrs by LC-MS/MS analysis; format: ADME, organism-based; parameters: time < 24 hrs, dose 1 mg/kg, route iv; settings: in vivo
# [11] = target: T1, Tyrosine-protein kinase receptor UFO (Homo sapiens, UniProt P30530); experiment: Inhibition of human Axl using KKSRGDYMTMQIG as substrate incubated for 40 mins in the presence of [gamma33P]ATP by scintillation counting analysis
# T1 sequence (P30530 whole entry): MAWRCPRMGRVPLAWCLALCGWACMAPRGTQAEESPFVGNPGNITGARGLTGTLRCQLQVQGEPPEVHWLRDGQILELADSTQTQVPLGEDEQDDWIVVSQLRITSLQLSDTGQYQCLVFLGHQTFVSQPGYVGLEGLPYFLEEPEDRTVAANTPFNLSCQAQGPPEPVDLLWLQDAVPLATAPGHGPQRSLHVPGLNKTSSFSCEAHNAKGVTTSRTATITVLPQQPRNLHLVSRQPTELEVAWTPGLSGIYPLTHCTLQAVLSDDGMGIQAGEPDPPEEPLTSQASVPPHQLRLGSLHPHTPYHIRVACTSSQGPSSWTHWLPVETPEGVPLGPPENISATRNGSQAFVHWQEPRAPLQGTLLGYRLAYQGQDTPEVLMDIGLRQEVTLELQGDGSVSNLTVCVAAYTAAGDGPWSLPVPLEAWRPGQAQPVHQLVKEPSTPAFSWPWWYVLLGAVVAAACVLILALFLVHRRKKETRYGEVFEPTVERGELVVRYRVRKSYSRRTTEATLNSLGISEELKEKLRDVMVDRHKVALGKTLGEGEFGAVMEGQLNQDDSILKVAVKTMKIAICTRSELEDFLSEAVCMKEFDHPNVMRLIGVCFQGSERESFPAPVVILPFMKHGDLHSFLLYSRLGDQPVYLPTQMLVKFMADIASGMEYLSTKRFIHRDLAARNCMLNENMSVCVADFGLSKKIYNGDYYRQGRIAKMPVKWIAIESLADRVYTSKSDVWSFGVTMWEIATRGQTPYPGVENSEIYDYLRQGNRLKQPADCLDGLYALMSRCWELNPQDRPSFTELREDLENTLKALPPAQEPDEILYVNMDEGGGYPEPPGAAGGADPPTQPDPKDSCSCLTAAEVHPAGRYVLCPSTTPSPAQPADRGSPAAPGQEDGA
# Chain of Tyrosine-protein kinase TXK (Homo sapiens) (P42681 whole entry): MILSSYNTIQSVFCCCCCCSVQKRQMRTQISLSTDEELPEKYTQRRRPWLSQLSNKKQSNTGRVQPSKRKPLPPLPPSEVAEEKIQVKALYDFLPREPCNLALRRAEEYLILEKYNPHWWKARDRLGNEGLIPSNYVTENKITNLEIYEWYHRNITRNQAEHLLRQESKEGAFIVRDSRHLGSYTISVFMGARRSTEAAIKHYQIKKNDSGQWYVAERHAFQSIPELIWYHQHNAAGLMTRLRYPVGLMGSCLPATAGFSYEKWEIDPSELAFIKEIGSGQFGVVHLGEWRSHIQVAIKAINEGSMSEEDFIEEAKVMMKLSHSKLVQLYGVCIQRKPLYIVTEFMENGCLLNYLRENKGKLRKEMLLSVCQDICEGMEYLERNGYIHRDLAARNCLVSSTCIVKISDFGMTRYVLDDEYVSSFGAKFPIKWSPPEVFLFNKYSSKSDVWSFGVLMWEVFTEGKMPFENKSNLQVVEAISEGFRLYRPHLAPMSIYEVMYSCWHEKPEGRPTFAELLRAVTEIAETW
# Chain of Proto-oncogene tyrosine-protein kinase receptor Ret (Homo sapiens) (P07949 whole entry): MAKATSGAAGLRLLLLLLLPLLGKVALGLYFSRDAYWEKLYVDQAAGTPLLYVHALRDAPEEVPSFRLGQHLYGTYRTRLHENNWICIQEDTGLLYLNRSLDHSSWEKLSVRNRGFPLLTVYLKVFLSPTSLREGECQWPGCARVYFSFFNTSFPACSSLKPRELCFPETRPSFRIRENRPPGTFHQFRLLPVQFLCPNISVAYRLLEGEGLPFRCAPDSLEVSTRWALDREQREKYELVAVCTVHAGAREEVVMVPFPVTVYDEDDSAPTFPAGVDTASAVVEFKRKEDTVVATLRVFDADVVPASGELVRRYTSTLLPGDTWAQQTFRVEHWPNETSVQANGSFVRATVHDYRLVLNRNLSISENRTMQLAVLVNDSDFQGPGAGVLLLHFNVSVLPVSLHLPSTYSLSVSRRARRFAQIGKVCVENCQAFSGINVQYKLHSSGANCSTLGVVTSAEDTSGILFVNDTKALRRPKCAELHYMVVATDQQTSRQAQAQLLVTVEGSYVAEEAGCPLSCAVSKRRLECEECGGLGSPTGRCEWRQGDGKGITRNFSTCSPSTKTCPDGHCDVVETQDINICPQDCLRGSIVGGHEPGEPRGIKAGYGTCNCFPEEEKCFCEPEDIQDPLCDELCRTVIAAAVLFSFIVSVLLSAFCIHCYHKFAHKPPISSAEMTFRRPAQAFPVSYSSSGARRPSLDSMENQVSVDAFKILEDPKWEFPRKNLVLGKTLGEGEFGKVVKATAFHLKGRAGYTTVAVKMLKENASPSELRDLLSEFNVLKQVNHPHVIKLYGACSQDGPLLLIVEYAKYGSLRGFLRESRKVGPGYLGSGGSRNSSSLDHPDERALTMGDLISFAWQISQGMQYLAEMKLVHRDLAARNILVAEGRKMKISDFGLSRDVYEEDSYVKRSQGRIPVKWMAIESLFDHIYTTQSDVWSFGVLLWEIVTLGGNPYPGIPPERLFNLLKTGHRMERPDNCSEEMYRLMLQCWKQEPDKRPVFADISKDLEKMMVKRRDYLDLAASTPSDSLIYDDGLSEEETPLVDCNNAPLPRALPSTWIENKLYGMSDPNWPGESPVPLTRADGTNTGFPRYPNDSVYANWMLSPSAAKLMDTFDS
# Chain of Receptor-type tyrosine-protein kinase FLT3 (Homo sapiens) (P36888 whole entry): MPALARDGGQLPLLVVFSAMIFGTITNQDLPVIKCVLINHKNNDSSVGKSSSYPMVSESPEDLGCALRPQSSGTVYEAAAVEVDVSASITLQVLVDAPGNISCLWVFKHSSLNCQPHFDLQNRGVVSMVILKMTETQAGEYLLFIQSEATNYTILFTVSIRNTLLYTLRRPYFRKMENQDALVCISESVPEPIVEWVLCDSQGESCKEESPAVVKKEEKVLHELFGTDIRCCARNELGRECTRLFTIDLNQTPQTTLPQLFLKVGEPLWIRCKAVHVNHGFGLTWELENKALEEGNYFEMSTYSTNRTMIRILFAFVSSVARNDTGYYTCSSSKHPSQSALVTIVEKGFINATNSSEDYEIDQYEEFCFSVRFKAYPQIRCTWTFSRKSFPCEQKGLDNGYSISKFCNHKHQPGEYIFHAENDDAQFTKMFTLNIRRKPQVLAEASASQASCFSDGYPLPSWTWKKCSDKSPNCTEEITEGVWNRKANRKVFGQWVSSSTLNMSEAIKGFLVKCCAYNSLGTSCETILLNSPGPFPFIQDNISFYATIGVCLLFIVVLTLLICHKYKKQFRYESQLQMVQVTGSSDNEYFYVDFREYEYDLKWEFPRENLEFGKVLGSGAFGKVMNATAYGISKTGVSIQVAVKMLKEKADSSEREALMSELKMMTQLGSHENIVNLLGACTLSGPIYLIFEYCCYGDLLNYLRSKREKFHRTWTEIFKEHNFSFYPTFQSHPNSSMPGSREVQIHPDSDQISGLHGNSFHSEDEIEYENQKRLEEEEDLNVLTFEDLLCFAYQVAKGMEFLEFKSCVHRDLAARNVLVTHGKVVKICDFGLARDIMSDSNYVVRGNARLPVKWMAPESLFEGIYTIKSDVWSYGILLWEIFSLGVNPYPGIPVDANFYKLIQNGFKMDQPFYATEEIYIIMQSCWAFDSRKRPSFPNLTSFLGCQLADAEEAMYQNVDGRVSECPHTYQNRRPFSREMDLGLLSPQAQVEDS
# Chain of Vascular endothelial growth factor receptor 2 (Homo sapiens) (P35968 whole entry): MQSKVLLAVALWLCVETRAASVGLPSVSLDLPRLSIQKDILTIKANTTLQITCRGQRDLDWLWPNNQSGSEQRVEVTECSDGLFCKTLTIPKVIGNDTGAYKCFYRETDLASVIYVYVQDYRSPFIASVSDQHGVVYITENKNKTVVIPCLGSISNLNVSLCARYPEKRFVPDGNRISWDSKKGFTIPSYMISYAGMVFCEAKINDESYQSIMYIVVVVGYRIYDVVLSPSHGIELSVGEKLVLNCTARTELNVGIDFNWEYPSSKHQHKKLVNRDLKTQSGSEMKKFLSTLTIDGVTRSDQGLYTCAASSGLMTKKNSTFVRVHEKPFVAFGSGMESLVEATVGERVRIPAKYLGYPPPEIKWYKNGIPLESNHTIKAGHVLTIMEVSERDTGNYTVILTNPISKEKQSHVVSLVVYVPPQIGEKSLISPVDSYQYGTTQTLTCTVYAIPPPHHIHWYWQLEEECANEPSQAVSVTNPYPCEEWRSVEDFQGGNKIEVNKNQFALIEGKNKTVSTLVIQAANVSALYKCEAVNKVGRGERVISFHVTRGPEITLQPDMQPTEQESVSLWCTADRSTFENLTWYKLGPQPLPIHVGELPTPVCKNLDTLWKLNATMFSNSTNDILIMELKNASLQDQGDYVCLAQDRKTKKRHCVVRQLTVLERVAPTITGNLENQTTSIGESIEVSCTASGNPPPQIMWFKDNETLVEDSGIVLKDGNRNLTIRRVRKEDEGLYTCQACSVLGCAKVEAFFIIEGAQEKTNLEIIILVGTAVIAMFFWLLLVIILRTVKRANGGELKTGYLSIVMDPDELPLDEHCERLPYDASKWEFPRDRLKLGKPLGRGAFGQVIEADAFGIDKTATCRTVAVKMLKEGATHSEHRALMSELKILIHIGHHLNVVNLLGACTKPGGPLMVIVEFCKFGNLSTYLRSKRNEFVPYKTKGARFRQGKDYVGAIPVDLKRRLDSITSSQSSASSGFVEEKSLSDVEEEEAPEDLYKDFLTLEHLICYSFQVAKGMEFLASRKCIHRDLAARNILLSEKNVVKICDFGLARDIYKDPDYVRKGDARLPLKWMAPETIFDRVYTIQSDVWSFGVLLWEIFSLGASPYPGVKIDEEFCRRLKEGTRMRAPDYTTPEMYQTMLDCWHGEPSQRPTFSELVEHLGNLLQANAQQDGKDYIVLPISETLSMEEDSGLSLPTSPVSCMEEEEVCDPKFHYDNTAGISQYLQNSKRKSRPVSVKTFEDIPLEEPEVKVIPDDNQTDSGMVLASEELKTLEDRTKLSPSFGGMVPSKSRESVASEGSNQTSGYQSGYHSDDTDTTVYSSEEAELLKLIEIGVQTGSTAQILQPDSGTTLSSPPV
smiles,measurement,setting,value
CC(C)n1cnc(-c2ccccc2Nc2nc(Nc3ccc(N(C)C4CCN(C)CC4)cc3)ncc2Cl)n1,CC50,A549,293 nM
same,half-life,[1],28.3 min
same,CC50,MV4-11,66 nM
same,CC50,ASPC1,755 nM
same,AUClast,[2],422 ng·h/mL
same,CC50,NCI-H226,1240 nM
same,CLint scaled,[3],28.7 mL/min/kg
same,CC50,CAKI-1,493 nM
same,CC50,U-87 MG,3010 nM
same,inhibition,[4],Active
same,CC50,[5],119 nM
same,inhibition,[6],70%
same,CC50,CAL-27,107 nM
same,CC50,MSTO-211H,451 nM
same,CC50,NCI-H2052,1180 nM
same,CC50,KYSE-510,117 nM
same,CC50,RS4-11,138 nM
same,CC50,OVCAR-3,224 nM
same,CC50,HeLa,199 nM
same,CC50,SUD4,35.9 nM
same,half-life,[7],60.6 min
same,inhibition,[8],70%
same,CC50,HepG2,352 nM
same,CC50,COLO 205,350 nM
same,inhibition,[9],70%
same,CC50,SNU-5,356 nM
same,CC50,BXPC-3,382 nM
same,Cmax,[10],56.3 ng/mL
same,IC50,[11],5 nM
